In the library only some 4.1% were active in any assay of this set; here they are far more common.
KCNK9 block: human KCNK9 channel inhibition; Q9NPC2; HEK293 KCNK9, FluxOR thallium flux fluorescence; active compounds read low; B-score at 10 µM; 1.2% of 310,000 active; AID 488922;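 active means ratio B-score over 3 SD below the library mean, with starting fluorescence within 5 SD of its mean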;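 further: negative B-score means less thallium flux so channel inhibition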
hERG protect: shields human hERG channel from block by proarrhythmic agents; CHO-hERG, FluxOR thallium flux, dofetilide IC70 present; Q12809; 0.51% of 310,000 active; activation (rescue from dofetilide block), less the hit threshold, % at 10 µM;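 active means activation above the mean of controls blocked by dofetilide plus 5 SD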;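 further: thallium influx through hERG after potassium depolarization seen as dye fluorescence rise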
Cl transport mod: KCC2 (human) Cl- transport modulation | Q9H2X9 | KCC2 cells, thallium flux FluoZin-2 fluorescence | B-score of Tl+ flux slope (higher = more flux/activation; lower = inhibition) at 10 µM | 2.2% of 190,000 active;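 active means thallium flux slope and its plate-corrected score both differing from the plate sample mean at a set confidence after two filtering rounds, in either direction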;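 further: slope of fluorescence scaled to starting intensity during 10 to 20 s after thallium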
KCNK3 block: human KCNK3 channel inhibition, primary screen; CHO-KCNK3 thallium flux, FluxOR fluorescence; active compounds read low; O14649; B-score at 10 µM; 0.84% of 340,000 active;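 active means B-score under library mean minus 4 SD, starting fluorescence ratio at most library mean plus 5 SD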;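 further: more negative B-score means stronger inhibition of thallium flux through KCNK3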
Target sequence (O14649 whole entry, looked up): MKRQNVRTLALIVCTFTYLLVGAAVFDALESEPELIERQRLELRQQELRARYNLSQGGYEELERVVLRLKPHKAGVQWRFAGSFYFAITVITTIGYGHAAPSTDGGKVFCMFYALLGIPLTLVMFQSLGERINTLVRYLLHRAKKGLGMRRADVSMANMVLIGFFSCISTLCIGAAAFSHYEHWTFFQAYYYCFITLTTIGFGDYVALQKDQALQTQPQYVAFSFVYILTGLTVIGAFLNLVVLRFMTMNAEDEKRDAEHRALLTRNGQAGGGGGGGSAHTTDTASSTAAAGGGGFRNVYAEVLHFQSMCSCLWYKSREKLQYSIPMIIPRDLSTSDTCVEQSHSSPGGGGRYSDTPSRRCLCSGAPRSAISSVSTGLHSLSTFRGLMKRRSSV
KCNQ1 inh: blocks the human KCNQ1 potassium channel; B-score at 10 µM; 1.3% of 310,000 active; CHO-K1 KCNQ1, FluxOR thallium flux fluorescence; active compounds read high; P51787;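 active means compounds whose thallium flux B-score, printed positive for inhibition, exceeds three library SD while starting fluorescence stays within three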;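 further: channel opened by potassium depolarization with thallium stimulus after 20 min compound exposure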
KCNQ1 pot: human KCNQ1 channel potentiation or activation; P51787; CHO-K1 KCNQ1, thallium flux FluxOR fluorescence; active compounds read high; B-score at 10 µM; 0.35% of 310,000 active;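 active means fluorescence ratio B-score, a plate-corrected score, at least three library SD, with initial intensity B-score within 5 SD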
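Test system: CHO-K1 cells stably expressing KCNQ1 / Medium: assay buffer / Also added: depolarizing K+/Tl+ stimulus, K2SO4 and Tl2SO4 each 12.5 mM in 5x stock / Incubation: 90 min dye loading and 20 min compound exposure, both at room temperature / Signal: thallium influx via FluxOR fluorescence, kinetic imaging / Evaluation: B score of baseline-normalized fluorescence ratio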
KCNK9 block conf: confirmation of human KCNK9 potassium channel inhibitors. shares compounds with KCNK9 block. HEK293 KCNK9 cells, FluxOR thallium flux fluorescence. inhibition, % at 10 µM. 43% of 4,900 active;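 active means thallium signal inhibited by more than 5 SD of the compound-free buffer control wells, on both duplicate plates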;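 further: 0% = assay buffer control wells without compound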
Kir2-1 spec: mouse Kir2.1 off-target activity of KCNK9 modulators. shares compounds with KCNK9 block. Kir2.1 cells, FluxOR thallium flux fluorescence. inhibition, % at 10 µM. 4% of 4,900 active. AID 492993;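 active means thallium signal drop more than 5 SD beyond the mean of the no-compound control wells, seen in both duplicate plates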;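 further: signal is fluorescence rise after thallium addition divided by baseline fluorescence; plate controls were assay buffer only for no effect and full block by chlorpromazine control for full effect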
HEK293 Tl ctr: non-induced cell nonspecific activity of KCNK9 modulators. shares compounds with KCNK9 block. non-induced KCNK9-HEK293, FluxOR thallium flux. inhibition, % at 10 µM. 40% of 4,900 active. AID 492997;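 active means thallium signal drop beyond 5 SD of the untreated control mean, on both duplicate plates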;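 further: plate controls were buffer only IC0 wells for no effect and SID17386958 at its maximal inhibitory level for full effect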
KCNK3 inh conf: human KCNK3 channel inhibition, confirmation assay; ratio percent of control, % at 10 µM; 99% of 2,400 active; shares compounds with KCNK3 block; CHO-KCNK3 thallium flux, FluxOR fluorescence; 0% buffer, 100% carvedilol maximal block;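 active means ratio percent of control, averaged over triplicates, above buffer control mean plus 5 SD, cut at about 64% in these data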;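 further: ratio is the fluorescence rise from min to max over baseline after thallium stimulus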
KCNK3 uninduced: KCNK3 inhibitor counter-screen hit in non-induced cells. thallium flux ratio (lower = more inhibition) at 10 µM. shares compounds with KCNK3 block. non-induced KCNK3 parental cells, FluxOR thallium flux; active compounds read low. 40% of 2,400 active;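 active means thallium flux ratio, averaged over three wells, more than 5 SD below the buffer control mean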;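 further: host cells are CHO cells without KCNK3 induction; ratio is peak minus trough fluorescence over baseline then normalized to buffer controls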
* = called active by the depositor; i = inactive; · = no result given.

SMILES	KCNK9 block	hERG protect	Cl transport mod	KCNK3 block	KCNQ1 inh	KCNQ1 pot	KCNK9 block conf	Kir2-1 spec	HEK293 Tl ctr	others
CC(C)(C)n1nc2c(c1NC(=O)COc1ccc(Cl)cc1)CSC2	-11*	-12.3	-0.727	i	i	i	45.0%*	i	50.5%*
CCN(Cc1ccccc1)C(=O)COc1cc(=O)n(CC)c2ccccc12	i	-8.4	0.487	i	i	i	i	i	i
Clc1ccc(CSc2nnc(-c3sccc3-n3cccc3)o2)cc1	-13.9*	-17.8	-1.39	-9.22*	6*	i	49.5%*	i	i	KCNK3 inh conf=100.7*;KCNK3 uninduced=i
Cc1ccc2nc(NCC(=O)NN)nc(-c3ccccc3)c2c1	i	-4.8	-0.629	i	i	i	i	i	i
COc1ccc([N+](=O)[O-])cc1NC(=O)C(C)NNC(=O)c1cccc([N+](=O)[O-])c1 (stereo not drawn)	·	·	·	i	·	·	·	·	·
O=C(c1ccccc1)N1CCN(C2c3cccc4cccc(c34)C2NS(=O)(=O)c2ccccc2)CC1 (stereo not drawn)	i	-5.4	-0.0104	i	i	i	·	·	·
CCOC(=O)C1CCN(C(=O)COC(=O)c2c(C)c(CC)nc3ccccc23)CC1	·	·	·	i	·	·	·	·	·
CCC(=O)c1ccccc1OCCN1CCN(Cc2ccccc2)CC1	i	-8.1	-1.02	i	i	i	i	i	i
CN(CCOc1ccc(Cl)cc1)Cc1cccc(S(=O)(=O)N(C)C)c1	-9.72*	-8.2	·	-9.17*	i	i	45.0%*	i	51.5%*	KCNK3 inh conf=103.0*;KCNK3 uninduced=i
COc1ccc(OC)c(CCNC(=O)c2cccc(NC(=O)C3=C(C)OCCS3)c2)c1	-8.16*	-21.6	·	-11*	i	i	37.5%*	i	i	KCNK3 inh conf=97.0*;KCNK3 uninduced=i
COc1ccc(Cl)cc1NC(=O)CN(C)Cc1cccs1	-20.8*	-4.1	·	-12.9*	i	i	74.5%*	i	49.5%*	KCNK3 inh conf=108.3*;KCNK3 uninduced=i
CN(Cc1cnccn1)Cc1cn(Cc2ccccc2)nc1-c1ccc2c(c1)OCO2	i	-16.4	·	i	i	i	i	i	i
O=C(Nc1ccccc1)C1=C(O)CC(c2ccco2)CC1=Nc1ccccc1 (stereo not drawn)	-11.5*	-6.5	·	i	i	i	27.0%*	i	36.0%*	KCNK3 inh conf=114.7*;KCNK3 uninduced=0.155*
COc1cccc(C2C3=C(N=c4s/c(=C\c5ccc(OCC(=O)O)cc5)c(=O)n42)c2ccccc2CC3)c1 (stereo not drawn)	i	-0.2	0.172	·	i	i	i	i	i
COc1ccccc1C(=O)Oc1ccc(C(C)(C)C)cc1	i	-12.6	0.547	-9.1*	i	i	i	i	i	KCNK3 inh conf=92.7*;KCNK3 uninduced=0.157*
CCCOc1cccc(NC(=O)c2c(-c3ccccc3)noc2C)c1	i	-6.9	0.00783	i	i	i	·	·	·
Cc1ccccc1C1CCCN(Cc2nc(CC3CC3)no2)C1 (stereo not drawn)	i	-17.9	-0.153	i	i	i	i	i	i
Cc1ccc(C(=O)N(CCc2ccccc2)Cc2ccccc2)cc1S(=O)(=O)N1CCCCC1	-12.7*	-13.2	·	-9.1*	i	i	76.0%*	i	29.5%*	KCNK3 inh conf=103.0*;KCNK3 uninduced=i
Cc1ccc(C(=O)N(CCc2ccccc2)Cc2ccccc2)cc1S(=O)(=O)N1CCOCC1	·	·	·	i	·	·	·	·	·
CCOc1ccc(CCNC(=O)CSC(=S)N2CCCC2)cc1OCC	i	-13.7	·	i	i	i	·	·	·
CC(Oc1ccc(Cl)cc1)c1ccnn1S(=O)(=O)c1ccccc1 (stereo not drawn)	-10.8*	-8.2	-1.29	-9.86*	i	i	37.0%*	51.5%*	60.0%*	KCNK3 inh conf=99.7*;KCNK3 uninduced=0.143*
CN(C)CCNc1ncnc2c1sc1nc(-c3ccccc3)c3c(c12)CCCC3	i	-28.5	1.25	i	i	i	·	·	·
Cc1ccc(CNC(=O)c2ccc(CNS(=O)(=O)c3ccc4c(c3)C(C)(C)C(=O)N4C)cc2)o1	i	-7.0	·	i	i	i	i	i	i
N#Cc1cccc(C(c2nnnn2C2CCCC2)N2CCC(Cc3ccccc3)CC2)c1 (stereo not drawn)	-12.1*	-16.2	-0.826	-11*	i	i	58.5%*	i	30.0%*	KCNK3 inh conf=112.0*;KCNK3 uninduced=0.152*
COc1ccc(C2c3[nH]c4ccccc4c3CCN2Cc2ccoc2)c(F)c1 (stereo not drawn)	i	-33.1	-0.0471	i	i	i	i	i	i
SMILES	KCNK9 block	hERG protect	Cl transport mod	KCNK3 block	KCNQ1 inh	KCNQ1 pot	KCNK9 block conf	Kir2-1 spec	HEK293 Tl ctr	others
Cc1ccc(Nc2nc(CSc3nnnn3-c3ccccc3)cs2)cc1	-11*	-4.1	0.617	i	i	i	47.0%*	i	35.0%*	KCNK3 inh conf=100.0*;KCNK3 uninduced=i
NC(=O)C1CCN(C(=O)c2ccc(Oc3cc(Cl)cc(Cl)c3)o2)CC1	i	-9.9	-0.261	i	i	i	·	·	·
CC(NC(=O)COC(=O)CN1C(=O)C2CCCCC2C1=O)c1ccccc1 (stereo not drawn)	·	·	·	i	·	·	·	·	·
COc1ccc(NC(=O)COc2cc(O)c3c(c2)OC(C)(C)CC3=O)cc1	i	-8.1	·	i	i	i	·	·	·
CC(C)Oc1cccc(C(=O)C2CCCN(C(=O)c3ccnn3C)C2)c1 (stereo not drawn)	i	-12.6	-0.0136	-10.5*	i	i	i	i	i	KCNK3 inh conf=97.7*;KCNK3 uninduced=i
COC(=O)CSc1nc(SCc2ccccc2Cl)nc2c1CCCC2	i	-4.3	·	i	i	i	i	i	i
COc1cccc(Nc2nc(-c3cccc(N4C(=O)c5ccccc5C4=O)c3)cs2)c1	i	-7.3	0.448	i	i	i	i	i	i
CCCCNC(=O)c1c(CSc2ccc(Cl)cc2)noc1C(=O)NCc1ccccc1	i	-12.5	·	i	i	i	i	i	i
CN(C)S(=O)(=O)N1CCCC(C(=O)c2ccc(-c3ccccc3)c(F)c2)C1 (stereo not drawn)	-8.38*	-59.4	-1.5	-10.8*	i	i	30.5%*	i	45.0%*	KCNK3 inh conf=118.7*;KCNK3 uninduced=i
Cc1ccc(NC(=O)C2(C)Cc3ccccc3C(=O)O2)cc1 (stereo not drawn)	i	-12.9	0.0403	i	i	i	·	·	·

Screening data as filed in PubChem BioAssay.
